ChEMBL document CHEMBL4689842, “EUbOPEN Chemogenomics Library wave 1” (2021)
“And” between values parts separate entries of the source, which are not always exact repeats. Equal values may be shown once.

Tested on: Fibroblast
Assay: Multiplex assay against human fibroblast
Type: toxicity, cell-based
Outline: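 Cells stained live at seeding with Hoechst33342, BioTracker Green Microtubule Cytoskeleton Dye, MitoTracker Red and Annexin V Alexa Fluor 680 were imaged on a CQ1 microscope at 37°C and 5% CO2 after compound addition. Their classification by CellPathfinder machine-learning gating ran from Hoechst high-intensity objects versus normal cells, to healthy, pyknosed or fragmented nuclei among normal cells, to mitotic or apoptotic among pyknosed cells. Tubulin, mitochondrial-mass and membrane-permeability phenotypes are per cents of healthy-nucleus cells.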

[1] = 12 h, 1 µM, compound concentration 1 uM, replicate 1
[2] = 12 h, 1 µM, compound concentration 1 uM, replicate 2
[3] = 12 h, 10 µM, compound concentration 10 uM, replicate 1
[4] = 12 h, 10 µM, compound concentration 10 uM, replicate 2
[5] = 24 h, 1 µM, compound concentration 1 uM, replicate 1
[6] = 24 h, 1 µM, compound concentration 1 uM, replicate 2
[7] = 24 h, 10 µM, compound concentration 10 uM, replicate 1
[8] = 24 h, 10 µM, compound concentration 10 uM, replicate 2
[9] = 48 h, 1 µM, compound concentration 1 uM, replicate 1
[10] = 48 h, 1 µM, compound concentration 1 uM, replicate 2
[11] = 48 h, 10 µM, compound concentration 10 uM, replicate 1
[12] = 48 h, 10 µM, compound concentration 10 uM, replicate 2

C=CC(=O)Nc1cccc(C(=O)Nc2ccc(Nc3cc(-c4[nH]c(SC)nc4C)ccn3)cc2)c1
Population Apoptotic (%) [1]: 69% | Population Fragmented Nuclei (%) [1]: 23% | Population Healthy Nuclei (%) [1]: 43% | Population Hoechst High Intensity Objects (%) [1]: 11% | Population Membrane Permeable-Phenotype (%) [1]: 28% | Population Mitochondria Different-Phenotype (%) [1]: 8% | Population Mitotic Cells (%) [1]: 30% | Population Normal (%) [1]: 88% | Population Pyknosed Nuclei (%) [1]: 33% | Population Tubulin-Different-Phenotype (%) [1]: 36% | Total Cell Count [1]: 131 | Population Apoptotic (%) [2]: 0% | Population Fragmented Nuclei (%) [2]: 2% | Population Healthy Nuclei (%) [2]: 94% | Population Hoechst High Intensity Objects (%) [2]: 14% | Population Membrane Permeable-Phenotype (%) [2]: 0% | Population Mitochondria Different-Phenotype (%) [2]: 7% | Population Mitotic Cells (%) [2]: 100% | Population Normal (%) [2]: 85% | Population Pyknosed Nuclei (%) [2]: 2% | Population Tubulin-Different-Phenotype (%) [2]: 23% | Total Cell Count [2]: 112 | Population Apoptotic (%) [3]: 50% | Population Fragmented Nuclei (%) [3]: 27% | Population Healthy Nuclei (%) [3]: 50% | Population Hoechst High Intensity Objects (%) [3]: 19% | Population Membrane Permeable-Phenotype (%) [3]: 18% | Population Mitochondria Different-Phenotype (%) [3]: 13% | Population Mitotic Cells (%) [3]: 50% | Population Normal (%) [3]: 80% | Population Pyknosed Nuclei (%) [3]: 22% | Population Tubulin-Different-Phenotype (%) [3]: 29% | Total Cell Count [3]: 109 | Population Apoptotic (%) [4]: 40% | Population Fragmented Nuclei (%) [4]: 6% | Population Healthy Nuclei (%) [4]: 83% | Population Hoechst High Intensity Objects (%) [4]: 18% | Population Membrane Permeable-Phenotype (%) [4]: 7% | Population Mitochondria Different-Phenotype (%) [4]: 12% | Population Mitotic Cells (%) [4]: 60% | Population Normal (%) [4]: 81% | Population Pyknosed Nuclei (%) [4]: 10% | Population Tubulin-Different-Phenotype (%) [4]: 12% | Total Cell Count [4]: 78 | Population Apoptotic (%) [5]: 60% | Population Fragmented Nuclei (%) [5]: 20% | Population Healthy Nuclei (%) [5]: 55% | Population Hoechst High Intensity Objects (%) [5]: 13% | Population Membrane Permeable-Phenotype (%) [5]: 29% | Population Mitochondria Different-Phenotype (%) [5]: 3% | Population Mitotic Cells (%) [5]: 39% | Population Normal (%) [5]: 86% | Population Pyknosed Nuclei (%) [5]: 24% | Population Tubulin-Different-Phenotype (%) [5]: 34% | Total Cell Count [5]: 134 | Population Apoptotic (%) [6]: 37% | Population Fragmented Nuclei (%) [6]: 3% | Population Healthy Nuclei (%) [6]: 87% | Population Hoechst High Intensity Objects (%) [6]: 4% | Population Membrane Permeable-Phenotype (%) [6]: 2% | Population Mitochondria Different-Phenotype (%) [6]: 10% | Population Mitotic Cells (%) [6]: 62% | Population Normal (%) [6]: 95% | Population Pyknosed Nuclei (%) [6]: 8% | Population Tubulin-Different-Phenotype (%) [6]: 25% | Total Cell Count [6]: 122 | Population Apoptotic (%) [7]: 30% | Population Fragmented Nuclei (%) [7]: 32% | Population Healthy Nuclei (%) [7]: 43% | Population Hoechst High Intensity Objects (%) [7]: 13% | Population Membrane Permeable-Phenotype (%) [7]: 20% | Population Mitochondria Different-Phenotype (%) [7]: 4% | Population Mitotic Cells (%) [7]: 69% | Population Normal (%) [7]: 86% | Population Pyknosed Nuclei (%) [7]: 23% | Population Tubulin-Different-Phenotype (%) [7]: 30% | Total Cell Count [7]: 113 | Population Apoptotic (%) [8]: 40% | Population Fragmented Nuclei (%) [8]: 5% | Population Healthy Nuclei (%) [8]: 85% | Population Hoechst High Intensity Objects (%) [8]: 11% | Population Membrane Permeable-Phenotype (%) [8]: 8% | Population Mitochondria Different-Phenotype (%) [8]: 14% | Population Mitotic Cells (%) [8]: 60% | Population Normal (%) [8]: 88% | Population Pyknosed Nuclei (%) [8]: 9% | Population Tubulin-Different-Phenotype (%) [8]: 12% | Total Cell Count [8]: 95 | Population Apoptotic (%) [9]: 62% | Population Fragmented Nuclei (%) [9]: 25% | Population Healthy Nuclei (%) [9]: 50% | Population Hoechst High Intensity Objects (%) [9]: 11% | Population Membrane Permeable-Phenotype (%) [9]: 34% | Population Mitochondria Different-Phenotype (%) [9]: 3% | Population Mitotic Cells (%) [9]: 37% | Population Normal (%) [9]: 88% | Population Pyknosed Nuclei (%) [9]: 23% | Population Tubulin-Different-Phenotype (%) [9]: 25% | Total Cell Count [9]: 129 | Population Apoptotic (%) [10]: 100% | Population Fragmented Nuclei (%) [10]: 36% | Population Healthy Nuclei (%) [10]: 61% | Population Hoechst High Intensity Objects (%) [10]: 17% | Population Membrane Permeable-Phenotype (%) [10]: 28% | Population Mitochondria Different-Phenotype (%) [10]: 2% | Population Mitotic Cells (%) [10]: 0% | Population Normal (%) [10]: 82% | Population Pyknosed Nuclei (%) [10]: 1% | Population Tubulin-Different-Phenotype (%) [10]: 20% | Total Cell Count [10]: 69 | Population Apoptotic (%) [11]: 43% | Population Fragmented Nuclei (%) [11]: 37% | Population Healthy Nuclei (%) [11]: 47% | Population Hoechst High Intensity Objects (%) [11]: 12% | Population Membrane Permeable-Phenotype (%) [11]: 11% | Population Mitochondria Different-Phenotype (%) [11]: 0% | Population Mitotic Cells (%) [11]: 56% | Population Normal (%) [11]: 87% | Population Pyknosed Nuclei (%) [11]: 14% | Population Tubulin-Different-Phenotype (%) [11]: 23% | Total Cell Count [11]: 123 | Population Apoptotic (%) [12]: 100% | Population Fragmented Nuclei (%) [12]: 36% | Population Healthy Nuclei (%) [12]: 57% | Population Hoechst High Intensity Objects (%) [12]: 13% | Population Membrane Permeable-Phenotype (%) [12]: 20% | Population Mitochondria Different-Phenotype (%) [12]: 3% | Population Mitotic Cells (%) [12]: 0% | Population Normal (%) [12]: 86% | Population Pyknosed Nuclei (%) [12]: 5% | Population Tubulin-Different-Phenotype (%) [12]: 27% | Total Cell Count [12]: 118

COc1ccc(Oc2cc(NCCC(F)(F)F)c3ncc(-c4ccc(C(=O)NC5CC5)c(C)c4)n3n2)c(F)c1F [BAY-1217389]
Population Apoptotic (%) [3]: 63% and 54% | Population Fragmented Nuclei (%) [3]: 28% and 27% | Population Healthy Nuclei (%) [3]: 48% and 59% | Population Hoechst High Intensity Objects (%) [3]: 18% and 14% | Population Membrane Permeable-Phenotype (%) [3]: 18% and 15% | Population Mitotic Cells (%) [3]: 36% and 45% | Population Normal (%) [3]: 81% and 85% | Population Pyknosed Nuclei (%) [3]: 23% and 12% | Population Tubulin-Different-Phenotype (%) [3]: 45% and 31% | Total Cell Count [3]: 203 and 339 | Population Apoptotic (%) [4]: 65% and 22% | Population Fragmented Nuclei (%) [4]: 35% and 55% | Population Healthy Nuclei (%) [4]: 33% and 28% | Population Hoechst High Intensity Objects (%) [4]: 23% and 34% | Population Membrane Permeable-Phenotype (%) [4]: 20% | Population Mitochondria Different-Phenotype (%) [4]: 34% and 18% | Population Mitotic Cells (%) [4]: 35% and 77% | Population Normal (%) [4]: 76% and 65% | Population Pyknosed Nuclei (%) [4]: 30% and 16% | Population Tubulin-Different-Phenotype (%) [4]: 38% and 50% | Total Cell Count [4]: 170 and 86 | Population Apoptotic (%) [7]: 77% and 48% | Population Fragmented Nuclei (%) [7]: 30% and 23% | Population Healthy Nuclei (%) [7]: 41% and 63% | Population Hoechst High Intensity Objects (%) [7]: 15% and 13% | Population Membrane Permeable-Phenotype (%) [7]: 12% and 8% | Population Mitotic Cells (%) [7]: 22% and 51% | Population Normal (%) [7]: 84% and 86% | Population Pyknosed Nuclei (%) [7]: 27% and 13% | Population Tubulin-Different-Phenotype (%) [7]: 59% and 27% | Total Cell Count [7]: 211 and 319 | Population Fragmented Nuclei (%) [8]: 54% and 47% | Population Healthy Nuclei (%) [8]: 20% and 36% | Population Hoechst High Intensity Objects (%) [8]: 19% and 30% | Population Membrane Permeable-Phenotype (%) [8]: 18% and 19% | Population Mitochondria Different-Phenotype (%) [8]: 18% and 23% | Population Mitotic Cells (%) [8]: 32% and 88% | Population Normal (%) [8]: 80% and 69% | Population Pyknosed Nuclei (%) [8]: 24% and 15% | Population Tubulin-Different-Phenotype (%) [8]: 29% and 52%
